Tests used:
[1] = Intrinsic clearance in human hepatocytes assessed per million cells; assay type: ADME, cell-based, Hepatocyte
[2] = molecular target: Tyrosine-protein kinase ABL1 (Homo sapiens) (UniProt P00519); test: Inhibition of ABL1 (unknown origin) at 1 uM relative to control
[3] = molecular target: Serine/threonine-protein kinase Nek2 (Homo sapiens) (UniProt P51955); test: Inhibition of NEK2 (unknown origin) at 1 uM relative to control
[4] = molecular target: Tyrosine-protein kinase Fes/Fps (Homo sapiens) (UniProt P07332); test: Inhibition of FES (FPS) (unknown origin) at 1 uM relative to control
Chain of Tyrosine-protein kinase Fes/Fps (Homo sapiens) (P07332 whole entry): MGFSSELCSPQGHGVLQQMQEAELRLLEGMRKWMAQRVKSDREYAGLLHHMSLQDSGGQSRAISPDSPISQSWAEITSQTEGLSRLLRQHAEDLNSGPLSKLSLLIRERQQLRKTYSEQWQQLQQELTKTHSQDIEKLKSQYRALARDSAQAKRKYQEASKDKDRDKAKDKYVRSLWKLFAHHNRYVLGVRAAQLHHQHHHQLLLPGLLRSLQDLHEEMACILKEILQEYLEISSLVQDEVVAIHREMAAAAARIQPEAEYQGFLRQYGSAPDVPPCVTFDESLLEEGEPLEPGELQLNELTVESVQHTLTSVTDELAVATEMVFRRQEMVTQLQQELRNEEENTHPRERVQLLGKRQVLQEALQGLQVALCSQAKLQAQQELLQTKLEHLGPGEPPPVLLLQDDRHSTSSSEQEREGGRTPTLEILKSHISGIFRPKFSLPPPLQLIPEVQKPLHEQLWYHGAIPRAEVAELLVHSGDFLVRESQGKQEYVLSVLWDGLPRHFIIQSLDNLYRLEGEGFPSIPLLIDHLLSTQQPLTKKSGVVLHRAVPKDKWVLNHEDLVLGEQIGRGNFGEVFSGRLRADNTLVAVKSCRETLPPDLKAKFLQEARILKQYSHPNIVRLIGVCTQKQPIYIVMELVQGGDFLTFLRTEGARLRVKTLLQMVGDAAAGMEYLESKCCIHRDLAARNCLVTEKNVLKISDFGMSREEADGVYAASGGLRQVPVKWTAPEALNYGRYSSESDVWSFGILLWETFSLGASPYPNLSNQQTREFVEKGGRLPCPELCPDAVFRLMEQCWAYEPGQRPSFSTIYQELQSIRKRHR

Mus musculus = test: Toxicity in nude C.B-17 SCID mouse model xenografted with human NCI-H1975 cells assessed as loss of body weight at 5 to 20 mg/kg, ig for 18 days; assay type: organism-based; settings: in vivo, po, 432 h
Outline: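 H1975 xenografts were set up by subcutaneous inoculation of 5 × 10^6 cells into C.B-17 SCID mice. At a mean tumor volume of 100-150 mm3, mice were randomized into groups of n = 9. They were dosed intragastrically once daily for 18 days at 5, 10 or 20 mg/kg, given as 0.1 mL/10 g body weight. The control group received PBS, and tumors were caliper-measured twice weekly.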

NCI-H1975 = test: In vivo anti tumor activity against human NCI-H1975 cells xenografted in nude C.B-17 SCID mouse model assessed as tumor volume at 10 mg/kg, ig for 18 days measured twice a week (reference value: 948.05 mm3); assay type: functional
[5] = molecular target: Voltage-gated inwardly rectifying potassium channel KCNH2 (Homo sapiens, UniProt Q12809); test: Inhibition of human ERG expressed in HEK293 cells by lonWorks Quattro analysis; assay type: cell-based
Chain of Voltage-gated inwardly rectifying potassium channel KCNH2 (Q12809 whole entry): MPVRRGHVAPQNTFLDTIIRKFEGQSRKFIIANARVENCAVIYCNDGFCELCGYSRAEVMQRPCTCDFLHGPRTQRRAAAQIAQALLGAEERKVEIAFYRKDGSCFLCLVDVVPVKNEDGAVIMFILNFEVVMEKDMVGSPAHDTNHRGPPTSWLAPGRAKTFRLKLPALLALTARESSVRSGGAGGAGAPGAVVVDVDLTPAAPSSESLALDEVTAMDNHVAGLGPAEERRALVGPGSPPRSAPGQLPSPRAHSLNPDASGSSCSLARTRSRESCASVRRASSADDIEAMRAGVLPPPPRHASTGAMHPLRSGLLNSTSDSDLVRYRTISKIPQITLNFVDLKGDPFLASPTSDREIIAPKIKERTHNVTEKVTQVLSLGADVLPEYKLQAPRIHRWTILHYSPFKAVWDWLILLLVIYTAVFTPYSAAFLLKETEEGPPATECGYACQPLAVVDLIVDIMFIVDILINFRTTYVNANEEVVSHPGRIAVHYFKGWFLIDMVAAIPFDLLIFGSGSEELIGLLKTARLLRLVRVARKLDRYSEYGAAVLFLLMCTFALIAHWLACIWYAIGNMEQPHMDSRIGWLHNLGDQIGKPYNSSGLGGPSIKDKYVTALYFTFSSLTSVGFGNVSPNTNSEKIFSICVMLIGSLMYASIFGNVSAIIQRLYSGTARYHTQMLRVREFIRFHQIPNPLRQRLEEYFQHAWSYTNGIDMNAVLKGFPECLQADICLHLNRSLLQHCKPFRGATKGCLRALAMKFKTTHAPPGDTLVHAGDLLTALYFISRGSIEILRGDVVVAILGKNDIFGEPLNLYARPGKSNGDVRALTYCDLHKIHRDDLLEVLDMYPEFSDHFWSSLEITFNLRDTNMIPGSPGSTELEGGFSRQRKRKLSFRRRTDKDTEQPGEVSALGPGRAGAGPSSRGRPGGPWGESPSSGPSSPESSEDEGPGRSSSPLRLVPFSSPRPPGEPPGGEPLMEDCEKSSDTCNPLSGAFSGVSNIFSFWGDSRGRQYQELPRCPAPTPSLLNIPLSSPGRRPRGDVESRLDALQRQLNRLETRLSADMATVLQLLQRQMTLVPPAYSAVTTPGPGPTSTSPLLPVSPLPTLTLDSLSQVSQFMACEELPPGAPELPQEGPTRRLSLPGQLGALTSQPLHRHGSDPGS

[6] = molecular target: Hepatocyte growth factor receptor (Homo sapiens) (UniProt P08581); test: Inhibition of MET (cMet) (unknown origin) at 1 uM relative to control
Chain of Hepatocyte growth factor receptor (Homo sapiens) (P08581 whole entry): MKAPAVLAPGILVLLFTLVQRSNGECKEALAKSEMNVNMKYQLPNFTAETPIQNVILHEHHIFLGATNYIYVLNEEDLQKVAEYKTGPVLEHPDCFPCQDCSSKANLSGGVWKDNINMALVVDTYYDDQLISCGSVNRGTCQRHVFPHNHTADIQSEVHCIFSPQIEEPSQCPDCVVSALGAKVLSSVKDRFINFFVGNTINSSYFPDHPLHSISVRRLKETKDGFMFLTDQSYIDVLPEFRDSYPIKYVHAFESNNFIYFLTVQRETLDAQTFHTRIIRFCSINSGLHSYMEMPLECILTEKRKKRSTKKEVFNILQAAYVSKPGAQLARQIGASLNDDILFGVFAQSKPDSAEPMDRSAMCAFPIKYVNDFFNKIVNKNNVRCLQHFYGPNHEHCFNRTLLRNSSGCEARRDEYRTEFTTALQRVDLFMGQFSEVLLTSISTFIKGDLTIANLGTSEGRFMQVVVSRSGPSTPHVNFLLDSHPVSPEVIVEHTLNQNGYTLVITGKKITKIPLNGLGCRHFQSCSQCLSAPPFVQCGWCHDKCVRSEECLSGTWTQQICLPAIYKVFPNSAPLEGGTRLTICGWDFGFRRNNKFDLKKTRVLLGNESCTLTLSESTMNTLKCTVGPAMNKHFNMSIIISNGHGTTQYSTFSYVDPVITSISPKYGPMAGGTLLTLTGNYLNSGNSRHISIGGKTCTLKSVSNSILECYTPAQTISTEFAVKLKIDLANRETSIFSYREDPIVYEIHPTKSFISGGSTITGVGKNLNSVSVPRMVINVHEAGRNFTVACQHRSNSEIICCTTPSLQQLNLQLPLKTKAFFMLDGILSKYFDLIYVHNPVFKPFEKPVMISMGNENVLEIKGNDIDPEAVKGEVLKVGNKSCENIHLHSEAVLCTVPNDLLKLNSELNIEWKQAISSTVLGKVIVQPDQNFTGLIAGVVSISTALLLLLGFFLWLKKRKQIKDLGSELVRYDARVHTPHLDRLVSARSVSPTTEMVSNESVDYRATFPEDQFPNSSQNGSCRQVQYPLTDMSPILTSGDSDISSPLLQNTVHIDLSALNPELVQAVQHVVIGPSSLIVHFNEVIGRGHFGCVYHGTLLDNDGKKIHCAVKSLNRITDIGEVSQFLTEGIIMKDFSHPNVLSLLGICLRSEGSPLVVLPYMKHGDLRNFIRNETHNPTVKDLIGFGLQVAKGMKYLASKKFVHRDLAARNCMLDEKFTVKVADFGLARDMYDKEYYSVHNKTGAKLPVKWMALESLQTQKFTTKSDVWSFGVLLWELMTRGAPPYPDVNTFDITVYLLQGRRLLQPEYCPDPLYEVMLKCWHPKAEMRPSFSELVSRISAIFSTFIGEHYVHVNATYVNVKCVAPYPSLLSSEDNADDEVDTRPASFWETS

[7] = molecular target: Receptor tyrosine-protein kinase erbB-2 (Homo sapiens) (UniProt P04626); test: Inhibition of ERBB2 (HER2) (unknown origin) at 1 uM relative to control
Chain of Receptor tyrosine-protein kinase erbB-2 (Homo sapiens) (P04626 whole entry): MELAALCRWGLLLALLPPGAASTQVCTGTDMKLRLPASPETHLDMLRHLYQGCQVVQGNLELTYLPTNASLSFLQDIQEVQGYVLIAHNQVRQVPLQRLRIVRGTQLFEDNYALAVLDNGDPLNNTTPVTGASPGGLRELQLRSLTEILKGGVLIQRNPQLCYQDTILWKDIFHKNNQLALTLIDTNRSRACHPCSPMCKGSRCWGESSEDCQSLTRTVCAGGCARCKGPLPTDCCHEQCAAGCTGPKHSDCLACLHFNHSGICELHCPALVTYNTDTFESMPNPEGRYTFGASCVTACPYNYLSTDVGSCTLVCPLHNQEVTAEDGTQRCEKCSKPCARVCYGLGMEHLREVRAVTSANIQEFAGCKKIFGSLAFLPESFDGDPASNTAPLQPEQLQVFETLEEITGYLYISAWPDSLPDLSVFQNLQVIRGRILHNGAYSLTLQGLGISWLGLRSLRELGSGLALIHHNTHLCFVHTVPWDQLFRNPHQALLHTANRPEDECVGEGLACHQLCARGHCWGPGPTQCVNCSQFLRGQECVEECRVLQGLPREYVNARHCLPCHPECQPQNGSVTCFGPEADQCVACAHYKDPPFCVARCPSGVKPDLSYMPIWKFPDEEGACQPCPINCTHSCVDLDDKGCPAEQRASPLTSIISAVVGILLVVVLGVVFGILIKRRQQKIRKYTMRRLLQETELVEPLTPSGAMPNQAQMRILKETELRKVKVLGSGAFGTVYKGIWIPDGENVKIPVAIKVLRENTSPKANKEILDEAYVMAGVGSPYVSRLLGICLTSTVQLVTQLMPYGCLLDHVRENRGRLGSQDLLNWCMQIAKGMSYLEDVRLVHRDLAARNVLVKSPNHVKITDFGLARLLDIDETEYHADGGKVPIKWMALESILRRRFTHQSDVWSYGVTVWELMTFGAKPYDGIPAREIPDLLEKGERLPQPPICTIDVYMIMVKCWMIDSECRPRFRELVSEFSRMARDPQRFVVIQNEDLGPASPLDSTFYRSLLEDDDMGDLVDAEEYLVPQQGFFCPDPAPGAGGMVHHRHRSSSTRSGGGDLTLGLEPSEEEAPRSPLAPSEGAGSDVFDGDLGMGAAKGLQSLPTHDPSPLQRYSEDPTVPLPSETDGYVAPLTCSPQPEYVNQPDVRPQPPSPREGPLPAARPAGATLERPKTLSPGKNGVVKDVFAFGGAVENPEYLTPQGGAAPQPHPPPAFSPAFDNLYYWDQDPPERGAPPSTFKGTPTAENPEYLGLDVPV

Chain of Serine/threonine-protein kinase Nek2 (Homo sapiens) (P51955 whole entry): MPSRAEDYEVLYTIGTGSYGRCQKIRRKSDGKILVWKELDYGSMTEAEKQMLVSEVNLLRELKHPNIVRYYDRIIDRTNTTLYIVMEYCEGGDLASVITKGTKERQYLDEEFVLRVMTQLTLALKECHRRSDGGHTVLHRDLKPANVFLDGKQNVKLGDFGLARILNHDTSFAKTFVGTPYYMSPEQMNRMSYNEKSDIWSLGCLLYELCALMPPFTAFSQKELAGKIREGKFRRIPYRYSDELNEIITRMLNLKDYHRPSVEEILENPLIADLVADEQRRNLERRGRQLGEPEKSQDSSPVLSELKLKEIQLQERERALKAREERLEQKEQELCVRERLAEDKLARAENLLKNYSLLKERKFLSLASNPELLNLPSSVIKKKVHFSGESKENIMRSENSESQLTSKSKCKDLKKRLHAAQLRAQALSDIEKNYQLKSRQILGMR

With `C=CC(=O)Nc1cc(Nc2nccc(-c3cn4c5c(cccc35)CCC4)n2)c(OC)cc1N(C)CCN(C)C` as the compound, how does the CLH [1] read?
Its CLH is 5 µL/min/10^6 cells.

What about the inhibition [2] of the same compound?
The inhibition was -2%.

And the inhibition [3]?
The inhibition was 7%.

What about the inhibition [4] of the same compound?
Its inhibition is 42%.

What about the Activity (Mus musculus) of the same compound?
The Activity was “Non-Toxic”.

And the Activity (NCI-H1975)?
Its Activity is 239.33 mm3.

And the IC50 [5]?
Its IC50 is 8.46 µM.

And the inhibition [6]?
Its inhibition is -2%.

What about the inhibition [7] of the same compound?
Its inhibition is 87%.

Reference: ChEMBL document CHEMBL4052618, “Design, synthesis, SAR discussion, in vitro and in vivo evaluation of novel selective EGFR modulator to inhibit L858R/T790M double mutants” (Eur J Med Chem, 2017)
